# Measured values published in ChEMBL document CHEMBL1128299, “Electrophilic N-benzylnaltrindoles as delta opioid receptor-selective antagonists” (J Med Chem, 1995).
# How the values were obtained:
# Mu-type opioid receptor = Mu-type opioid receptor (Cavia porcellus, UniProt P97266); assay: Tested for binding affinity against mu opioid receptor using [3H]DAMGO as a radioligand in the guinea pig brain membranes.; format: cell membranes
# How it was run: (§1)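 Radioligand competition in guinea pig brain membranes. Kappa sites were labelled with [3H]U69593 and mu sites with [3H]DAMGO. Delta1 sites used [3H]DPDPE and delta2 sites used [3H]DSLET, both in the presence of 100 nM unlabelled DAMGO. Results are reported as Ki.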
# [1] = target: Mu-type opioid receptor (Cavia porcellus) (UniProt P97266); assay: Antagonistic activity against Opioid receptor mu 1 in guinea pig ileum assay; format: functional, tissue-based
# Mu-type opioid receptor (Cavia porcellus), sequence (P97266 whole entry): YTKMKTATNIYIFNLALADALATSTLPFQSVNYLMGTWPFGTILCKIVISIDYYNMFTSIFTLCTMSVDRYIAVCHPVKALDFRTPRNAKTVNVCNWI
# How it was run: (§2)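 Electrically stimulated guinea pig ileum. Antagonist present at 100 nM during a 30 min incubation. Agonists were morphine (mu) and ethylketazocine (kappa). Antagonism was expressed as IC50 ratio: agonist IC50 with antagonist divided by control IC50.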
# Mus musculus [2] = assay: Tested in vivo for antagonistic activity against antinociceptive effect of icv-administered DSLET in mice at 1.5 hr; format: functional
# How it was run: (§3)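 Mice were pretreated icv with antagonist at 5 nmol. Antinociception from icv DPDPE (delta1) or DSLET (delta2) was measured 1.5 or 24 h later. ED50 ratio is pretreated ED50 over control ED50. Selectivity is the DSLET ED50 ratio divided by the DPDPE ED50 ratio.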
# Mus musculus [3] = assay: Tested in vivo for antagonistic activity against antinociceptive effect of icv-administered DPDPE in mice at 1.5 hr; format: functional; how it was run: as §3
# Mus musculus [4] = assay: Tested in vivo for antagonistic activity against antinociceptive effect of icv-administered DPDPE in mice at 24 hr; format: functional; how it was run: as §3
# [5] = target: Kappa-type opioid receptor (Cavia porcellus) (UniProt P41144); assay: Antagonistic activity against Opioid receptor kappa 1 in guinea pig ileum assay; format: functional, tissue-based; how it was run: as §2
# Kappa-type opioid receptor (Cavia porcellus), sequence (P41144 whole entry): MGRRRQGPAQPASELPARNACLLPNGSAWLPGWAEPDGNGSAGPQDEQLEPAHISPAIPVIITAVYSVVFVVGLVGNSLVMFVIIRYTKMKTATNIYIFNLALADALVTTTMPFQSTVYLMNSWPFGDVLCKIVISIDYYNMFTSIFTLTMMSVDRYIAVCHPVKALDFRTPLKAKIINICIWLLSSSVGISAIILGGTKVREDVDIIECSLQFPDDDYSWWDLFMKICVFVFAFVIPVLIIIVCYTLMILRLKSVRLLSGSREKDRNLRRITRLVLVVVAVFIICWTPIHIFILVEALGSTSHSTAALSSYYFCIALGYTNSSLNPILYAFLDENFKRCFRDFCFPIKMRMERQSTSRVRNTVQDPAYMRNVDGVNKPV
# [6] = target: T1, Opioid receptors; delta & kappa (Homo sapiens) (UniProt P41145+P41143); assay: Selectivity ratio as ratio of Ki value towards kappa receptor to that of delta-1 receptor.; format: protein assay
# T1 sequence (P41143 whole entry, looked up): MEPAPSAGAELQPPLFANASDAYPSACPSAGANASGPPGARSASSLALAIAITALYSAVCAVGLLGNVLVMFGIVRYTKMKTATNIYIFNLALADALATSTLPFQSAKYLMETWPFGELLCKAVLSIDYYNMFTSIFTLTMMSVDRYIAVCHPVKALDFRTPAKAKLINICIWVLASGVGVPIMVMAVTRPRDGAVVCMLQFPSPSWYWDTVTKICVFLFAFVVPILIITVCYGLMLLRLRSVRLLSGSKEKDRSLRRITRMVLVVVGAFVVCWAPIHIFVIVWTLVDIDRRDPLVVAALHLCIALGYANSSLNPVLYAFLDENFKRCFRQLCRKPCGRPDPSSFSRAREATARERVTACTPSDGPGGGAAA
# T1 sequence (P41145 whole entry, looked up): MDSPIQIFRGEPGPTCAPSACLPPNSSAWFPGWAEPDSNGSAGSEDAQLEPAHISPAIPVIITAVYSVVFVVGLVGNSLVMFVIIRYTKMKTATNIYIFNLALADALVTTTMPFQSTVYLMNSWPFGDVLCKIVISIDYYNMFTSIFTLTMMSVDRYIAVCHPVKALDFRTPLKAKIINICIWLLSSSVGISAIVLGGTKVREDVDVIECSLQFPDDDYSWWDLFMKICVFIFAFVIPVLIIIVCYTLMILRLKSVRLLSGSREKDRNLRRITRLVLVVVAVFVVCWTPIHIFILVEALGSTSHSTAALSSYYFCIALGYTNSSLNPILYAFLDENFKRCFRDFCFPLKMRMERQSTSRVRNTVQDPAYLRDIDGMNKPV
# Mus musculus [7] = assay: Tested in vivo for antagonistic activity against antinociceptive effect of icv-administered DSLET in mice at 24 hr; format: functional; how it was run: as §3
# [8] = target: Kappa-type opioid receptor (Cavia porcellus, UniProt P41144); assay: Tested for binding affinity against Opioid receptor kappa 1 using [3H]U-69593 as a radioligand in the guinea pig brain membranes.; format: cell membranes; how it was run: as §1
# Kappa-type opioid receptor, sequence (P41144 whole entry): as the sequence (P41144 whole entry) above
# [9] = target: T2, Opioid receptors; mu & delta (Homo sapiens) (UniProt P41143+P35372); assay: Selectivity ratio as ratio of Ki value towards mu receptor to that of delta-1 receptor.; format: protein assay
# T2 sequence (P35372 whole entry, looked up): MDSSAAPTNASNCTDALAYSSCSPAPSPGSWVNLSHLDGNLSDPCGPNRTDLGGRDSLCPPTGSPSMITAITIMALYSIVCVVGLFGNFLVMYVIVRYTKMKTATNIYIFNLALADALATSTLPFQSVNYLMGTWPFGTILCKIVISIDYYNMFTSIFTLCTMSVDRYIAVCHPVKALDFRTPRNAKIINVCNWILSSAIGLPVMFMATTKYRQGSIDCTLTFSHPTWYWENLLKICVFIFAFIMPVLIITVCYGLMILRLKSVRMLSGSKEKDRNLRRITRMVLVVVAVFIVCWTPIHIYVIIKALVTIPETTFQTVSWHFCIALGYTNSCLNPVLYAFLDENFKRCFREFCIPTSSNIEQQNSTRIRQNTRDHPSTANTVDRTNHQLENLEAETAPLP
# T2 sequence (P41143 whole entry, looked up): as the sequence (P41143 whole entry, looked up) above
# [10] = target: Delta-type opioid receptor (Homo sapiens) (UniProt P41143); assay: Selectivity ratio as ratio of ED50 value against delta-2 receptor to that delta-1 receptor after hours of administration,; format: functional, organism-based; how it was run: as §3
# Delta-type opioid receptor (Homo sapiens), sequence (P41143 whole entry): as the sequence (P41143 whole entry, looked up) above
# [11] = target: Delta-type opioid receptor (Homo sapiens) (UniProt P41143); assay: Selectivity ratio as ratio of ED50 value against delta-2 receptor to that delta-1 receptor after 1.5 administration.; format: functional, organism-based; how it was run: as §3
# [12] = target: T1, Opioid receptors; delta & kappa (Homo sapiens); assay: Selectivity ratio as the ratio of IC50 ratio of delta receptor to that of kappa receptor.; format: functional
# How it was run: (§4)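 Each selectivity value is the delta IC50 ratio from mouse vas deferens (DADLE, 100 nM antagonist, 30 min) divided by the kappa (ethylketazocine) or mu (morphine) IC50 ratio from guinea pig ileum. A value of 1 was used wherever an IC50 ratio was below 1.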
# [13] = target: Delta-type opioid receptor (Mus musculus) (UniProt P32300); assay: Antagonistic activity against opioid delta receptor in mouse vas deferens after 30 min incubation. Preparation was washed (5x) with buffer after incubation with antagonist.; format: functional, tissue-based
# Delta-type opioid receptor (Mus musculus), sequence (P32300 whole entry): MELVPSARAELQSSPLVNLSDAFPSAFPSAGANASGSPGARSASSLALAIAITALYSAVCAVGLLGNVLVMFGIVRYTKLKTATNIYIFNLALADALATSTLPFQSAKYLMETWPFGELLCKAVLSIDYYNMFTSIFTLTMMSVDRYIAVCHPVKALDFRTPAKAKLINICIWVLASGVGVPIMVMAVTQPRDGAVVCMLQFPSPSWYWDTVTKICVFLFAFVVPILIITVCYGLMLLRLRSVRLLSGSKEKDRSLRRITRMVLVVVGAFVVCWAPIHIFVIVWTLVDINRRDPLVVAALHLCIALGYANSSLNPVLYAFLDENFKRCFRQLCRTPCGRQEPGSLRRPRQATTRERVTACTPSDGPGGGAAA
# How it was run: (§5)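 Electrically stimulated mouse vas deferens with DADLE as the delta agonist. Antagonist at 100 nM was incubated for the stated time (10, 30 or 60 min). The preparation was then washed 5 times with buffer before agonist IC50 was measured. Result is the IC50 ratio, agonist IC50 with antagonist over control IC50.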
# [14] = target: Delta-type opioid receptor (Mus musculus) (UniProt P32300); assay: Tested […] for antagonistic activity against opioid delta receptor in mice at incubation time of 60 minutes. Preparation was washed (5x) with buffer after incubation with antagonist.; format: functional
# [15] = target: T2, Opioid receptors; mu & delta (Homo sapiens); assay: Selectivity ratio as the ratio of IC50 ratio of delta receptor to that of mu receptor.; format: functional; how it was run: as §4
# [16] = target: Delta-type opioid receptor (Mus musculus) (UniProt P32300); assay: Antagonistic activity against opioid delta receptor in mouse vas deferens after 10 minutes. Preparation was washed (5x) with buffer after incubation with antagonist.; format: functional, tissue-based; how it was run: as §5
# [17] = target: Delta-type opioid receptor (Mus musculus) (UniProt P32300); assay: Antagonistic activity against opioid delta receptor in mouse vas deferens after 30 min. IC50 ratio determined without washing (prewash).; format: functional
# How it was run: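 Electrically stimulated mouse vas deferens with DADLE as the delta agonist. Antagonist at 100 nM was incubated for 30 min. Agonist IC50 was measured directly without washing. Result is the IC50 ratio versus control agonist IC50.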
# Mu-type opioid receptor, sequence (P97266 whole entry): as the sequence (P97266 whole entry) above
Compound,Ki (Mu-type opioid receptor) [nM],IC50 ratio [1],ED50 ratio (Mus musculus [2]),ED50 ratio (Mus musculus [3]),ED50 ratio (Mus musculus [4]),IC50 ratio [5],Selectivity [6],ED50 ratio (Mus musculus [7]),Ki [8] [nM],Selectivity [9],Selectivity [10],Selectivity [11],Selectivity [12],IC50 ratio [13],IC50 ratio [14],Selectivity [15],IC50 ratio [16],IC50 ratio [17]
Oc1ccc2c3c1O[C@H]1c4c(c5ccccc5n4Cc4cccc(N=C=S)c4)C[C@@]4(O)C(C2)N(CC2CC2)CCC314 (some centres not stated),66.2,0.8,1.9,1.1,3.5,1.2,5,4.1,104,16,1.2,1.7,–,–,–,–,–,–
O=C(CBr)Nc1ccc(Cn2c3c(c4ccccc42)C[C@@]2(O)C4Cc5ccc(O)c6c5C2(CCN4CC2CC2)[C@H]3O6)cc1 (some centres not stated),–,0.7,–,–,–,0.9,–,–,–,–,–,–,30,12,1.4,30,3.6,30
O=C(CBr)Nc1ccccc1Cn1c2c(c3ccccc31)C[C@@]1(O)C3Cc4ccc(O)c5c4C1(CCN3CC1CC1)[C@H]2O5 (some centres not stated),–,1.7,–,–,–,1.1,–,–,–,–,–,–,33,13,–,21,–,35
CC(=O)Nc1cccc(Cn2c3c(c4ccccc42)C[C@@]2(O)C4Cc5ccc(O)c6c5C2(CCN4CC2CC2)[C@H]3O6)c1 (some centres not stated),–,5.3,–,–,–,0.9,–,–,–,–,–,–,31,18,–,31,16,33
Oc1ccc2c3c1O[C@H]1c4c(c5ccccc5n4Cc4ccccc4N=C=S)C[C@@]4(O)C(C2)N(CC2CC2)CCC314 (some centres not stated),151,0.6,1.4,1.1,19.4,1.3,308,8.8,615,76,0.5,1.3,45,39,216,57,23,57
CC(=O)Nc1ccccc1Cn1c2c(c3ccccc31)C[C@@]1(O)C3Cc4ccc(O)c5c4C1(CCN3CC1CC1)[C@H]2O5 (some centres not stated),–,1.9,–,–,–,1.3,–,–,–,–,–,–,42,10,–,29,–,54
Oc1ccc2c3c1O[C@H]1c4c(c5ccccc5n4Cc4ccc(N=C=S)cc4)C[C@@]4(O)C(C2)N(CC2CC2)CCC314 (some centres not stated),289,1.3,3.8,1.1,2.5,0.6,46,4.2,245,55,1.7,3.5,18,20,–,25,6.7,18
CC(=O)Nc1ccc(Cn2c3c(c4ccccc42)C[C@@]2(O)C4Cc5ccc(O)c6c5C2(CCN4CC2CC2)[C@H]3O6)cc1 (some centres not stated),–,0.9,–,–,–,0.2,–,–,–,–,–,–,31,3.1,7.1,31,1.6,31
O=C(CBr)Nc1cccc(Cn2c3c(c4ccccc42)C[C@@]2(O)C4Cc5ccc(O)c6c5C2(CCN4CC2CC2)[C@H]3O6)c1 (some centres not stated),15.3,3.8,2.4,1,2.8,0.9,463,6.9,8.8,805,2.5,2.4,511,51,–,135,44,511
O=C(CI)Nc1ccccc1Cn1c2c(c3ccccc31)C[C@@]1(O)C3Cc4ccc(O)c5c4C1(CCN3CC1CC1)[C@H]2O5 (some centres not stated),–,0.7,–,–,–,0.5,–,–,–,–,–,–,51,25.5,–,51,51.2,50.7
Oc1ccc2c3c1O[C@H]1c4c(c5ccccc5n4Cc4ccccc4)C[C@@]4(O)C(C2)N(CC2CC2)CCC314 (some centres not stated),–,1.6,3.2,1,1.5,0.4,–,11.1,–,–,7.4,3.2,208,–,–,131,–,208
